SENP8 block-1 – SENP8 protease inhibition | purified SENP8, Z-RLRGG-aminoluciferin cleavage, luminescence | actives 1.2% (n = 330,000) | inhibition, % at 10 µM | Q96LD8; in the data active = inhibition above about 50%
SENP7 inh – SENP7 protease inhibition; Q9BQF6; recombinant SENP7, Z-RLRGG-aminoluciferin luminescence, 40 min; inhibition, % at 5 µM; actives 1.5% (n = 330,000);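 active = inhibition above about 50% at the single test dose, limit read from the data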;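 also: plate controls were DMSO with enzyme for no effect and no enzyme buffer wells for full effect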
SENP6 inh – inhibitors of human SENP6 protease; Q9GZR1; Recombinant SENP6 catalytic domain, aminoluciferin luminescence; inhibition, % at 10 µM; actives 1.8% (n = 330,000); AID 2599;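 active = inhibition above about 50% at the single tested dose, limit read from the data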;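 also: plate controls were DMSO wells with enzyme for no effect and DMSO wells lacking enzyme for full effect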
SENP1 inh – inhibitors of human SENP1 SUMO protease catalytic domain | recombinant SENP1 catalytic domain, CyPet-SUMO1-YPet FRET cleavage | inhibition, % at 10 µM | actives 0.21% (n = 360,000);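 active = inhibition at least 30% at 10 µM, raw YFP signal under a set limit, fluorescence ratio 0.5 to 1.5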;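 also: 0% = enzyme with DMSO and 100% = no enzyme wells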
Target sequence (Q9P0U3 419-644 limits assumed): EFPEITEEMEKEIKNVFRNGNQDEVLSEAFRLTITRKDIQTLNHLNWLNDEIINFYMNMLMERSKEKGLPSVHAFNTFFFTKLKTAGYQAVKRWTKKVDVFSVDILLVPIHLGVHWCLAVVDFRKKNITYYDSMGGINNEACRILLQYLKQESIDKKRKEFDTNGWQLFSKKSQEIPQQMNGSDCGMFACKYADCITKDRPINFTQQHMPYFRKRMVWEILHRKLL
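system = hSENP1 catalytic domain, recombinant | reagent = SFCypet-SUMO1-SFYpet substrate at 25 nM | doses = one dose per compound, 10 µM, 0.5% DMSO | incubation = enzyme reaction for 50 min at room temperature, dark | measured by = FRET, CFP and YFP emission | controls = no-enzyme low, enzyme-DMSO high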
SENP8 block-2 – blocks human SENP8 cleavage of Nedd8 substrate; Q96LD8; recombinant SENP8, Nedd8 substrate fluorescence; inhibition, % at 20 µM; actives 0.64% (n = 360,000); in the data active = inhibition mostly above about 40%, no sharp cut-off; inactive = mostly below about 27%
SENP8 conf – human SENP8 inhibition, confirmed; shares compounds with SENP7 inh; Recombinant SENP8, Z-RLRGG-aminoluciferin luminescence, 60 min; inhibition, % at 12.5 µM; actives 40% (n = 6,200); AID 488912;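 active = mean inhibition across replicates above about 50%, limit read from the data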
SENP6 conf – confirmation of human SENP6 protease inhibitors; AID 488915; inhibition, % at 12.5 µM; recombinant SENP6, Z-RLRGG-aminoluciferin luminescence; actives 58% (n = 6,200); shares compounds with SENP7 inh
SENP7 confirm – human SENP7 inhibition, confirmed. shares compounds with SENP7 inh. recombinant SENP7, Z-RLRGG-aminoluciferin luminescence, 40 min. inhibition, % at 12.5 µM. actives 69% (n = 6,200). AID 488917
Casp3 SENP sel – inhibits human caspase-3 in SENP selectivity test; actives 60% (n = 6,200); inhibition, % at 12.5 µM; purified caspase-3, Z-DEVD-aminoluciferin luminescence, 60 min; shares compounds with SENP7 inh;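 active = mean inhibition above about 50%, limit read from the data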;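 also: plate controls were enzyme with DMSO for no effect and wells without caspase-3 for full effect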
Target sequence (P42574 28-227 limits assumed): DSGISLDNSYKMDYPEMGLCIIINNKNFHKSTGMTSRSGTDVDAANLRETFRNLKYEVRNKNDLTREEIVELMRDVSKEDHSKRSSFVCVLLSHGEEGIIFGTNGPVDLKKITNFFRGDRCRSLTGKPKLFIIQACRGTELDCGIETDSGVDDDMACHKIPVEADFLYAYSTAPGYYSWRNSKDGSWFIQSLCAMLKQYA
SENP luc ctr – counter-screen for SENP inhibitors: luminescence interference; shares compounds with SENP7 inh; Pre-incubated SENP8/Z-RLRGG-aminoluciferin, luciferase luminescence interference; inhibition, % at 12.5 µM; actives 39% (n = 6,200); AID 488919;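 active = mean inhibition above about 50% when retested at one dose, limit read from the data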;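 also: plate controls were DMSO wells with completed reaction for no effect and substrate without enzyme for full effect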
The depositor's hits bear a star; / = no result given. Most compounds without a hit are left out; they make up all but 2.5% or so of the library.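 The calls were made as follows, unless noted: active = mean inhibition above about 50% in the one-dose retest (limit read from the data); inactive = the rest.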

SMILES	SENP8 block-1	SENP7 inh	SENP6 inh	SENP1 inh	SENP8 block-2	SENP8 conf	SENP6 conf	SENP7 confirm	Casp3 SENP sel	SENP luc ctr
COc1ccc(NC(=O)CN(C)Cc2cccs2)cc1Cl	4	-1	-9	1	10	/	/	/	/	/
O=C(Nc1ccccc1)C(=O)Nc1ccc2c(c1)N(C(=O)C1CC1)CCC2	96*	99*	98*	0	10	56*	100*	103*	98*	27
COc1cccc(C(=O)NNC(=O)c2ccc3ccccc3c2)c1	/	/	/	1	3	/	/	/	/	/
CC(N=Cc1cc([N+](=O)[O-])ccc1O)c1ccccc1 (stereo unspecified)	-5	9	16	-5	-9	/	/	/	/	/
CCC(CC)Nc1ccc(C(CC(N)=O)NC(=O)Cc2cccc3ccccc23)cc1[N+](=O)[O-] (stereo unspecified)	5	-8	-19	3	24	/	/	/	/	/
COc1ccc(C(=O)CN2Cc3ccccc3C2=N)cc1	2	-1	6	0	6	/	/	/	/	/
Brc1ccc(-c2csc3ncnc(-n4nnc5ccccc54)c23)cc1	-12	-8	-6	2	-42	/	/	/	/	/
CCOc1cc2c(cc1OCC)C(c1ccc(F)cc1)NCC2 (stereo unspecified)	-3	3	-7	1	25	/	/	/	/	/
CC(C)Cc1nnc(NC(=O)CCS(=O)(=O)c2ccc(Cl)cc2)s1	1	-3	-5	-2	2	/	/	/	/	/
COc1ccc(NC(=O)c2c(C)noc2C(C)C)cc1S(=O)(=O)N1CCCCC1	-11	-4	4	1	18	/	/	/	/	/
CC(C)Cc1cc(C(=O)Nc2ccc(F)cc2F)no1	45	56*	64*	2	23	-8	47	82*	60*	5
CC(C)c1ccccc1NC(=O)C1CC(=O)N(C2CCCC2)C1 (stereo unspecified)	8	0	-11	-1	10	/	/	/	/	/
COc1ccc(-c2nc3ccccc3c(=O)o2)cc1OC	-10	-17	-14	-1	-106	/	/	/	/	/
C=CCn1c2ccccc2c(=O)c2cc(C#Cc3ccccn3)ccc21	56*	43	72*	-30	-498	61*	66*	82*	40	32
O=C(/C=C/c1ccc(Cl)cc1Cl)N1CCc2ccccc21	51*	92*	70*	-1	11	35	31	26	64*	13
Nc1ccc(-c2nc3ccc([N+](=O)[O-])cc3[nH]2)cc1	30	42	50*	49*	37	41	38	73*	47	39
COc1ccc(C(=O)CSC(=S)N2CCCCC2)cc1	/	/	/	2	5	/	/	/	/	/
Clc1ccc(-c2nnc(SCc3ccon3)o2)c(Cl)c1	61*	57*	70*	-1	8	11	62*	87*	64*	61*
CC(C)=NOC(=O)c1ccc(-c2ccccc2)cc1	58*	72*	77*	0	29	75*	76*	90*	71*	67*
c1ccc(-c2cn3nc4c(nc3n2)CCCC4)cc1	46	26	50*	-15	-436	86*	94*	96*	94*	36
CCN(C(=S)NC(=O)c1ccco1)c1cccc2ccccc12	33	23	70*	-6	-483	13	17	9	3	5
CC(C)(C)NC(=O)CSc1ncccc1-c1nc2ccccc2[nH]1	4	5	-16	-2	-278	/	/	/	/	/
CCCn1nnc(NC(=S)NC(=O)/C=C/c2ccco2)n1	-6	-9	-15	2	18	/	/	/	/	/
COc1ccc(C=NNC(=O)c2cc(C)oc2C)cc1O	80*	86*	79*	-2	-1	88*	85*	96*	94*	83*
Cc1ccccc1C(=O)Nc1scc(-c2ccc(Br)cc2)c1C(=O)O	75*	1	86*	1	-47	2	53*	12	52*	4
SMILES	SENP8 block-1	SENP7 inh	SENP6 inh	SENP1 inh	SENP8 block-2	SENP8 conf	SENP6 conf	SENP7 confirm	Casp3 SENP sel	SENP luc ctr
COc1cc(/C=C/c2ccc3cccc(O)c3n2)ccc1O	60*	51*	80*	-25	-282	71*	75*	92*	43	82*
Cc1ccsc1/C=C/c1ccc2cccc(O)c2n1	86*	91*	94*	-18	-41	95*	97*	101*	91*	84*
Cc1ccnc(NC(=O)Nc2cccc(F)c2)n1	44	67*	28	4	9	30	31	57*	61*	12
O=C(CCc1ccccc1)Nc1sc2c(c1C(=O)O)CCCC2	3	0	3	2	-21	/	/	/	/	/
Nc1ccc(NC(=O)c2cccs2)c(Cl)c1	-5	-9	-8	0	0	/	/	/	/	/
O=C(O)c1ccc(/C=N/Nc2nc3ccccc3[nH]2)cc1	49	58*	-3	-5	-193	14	17	46	33	4
COc1cccc(CNS(=O)(=O)c2ccc3c(c2)C(C)(C)C(=O)N3C)c1	4	2	1	1	6	/	/	/	/	/
Cc1cc(C)c(C)c(OCc2nc(-c3cccnc3)no2)c1	2	-5	0	-1	3	/	/	/	/	/
CCCN(CC1CC1)c1nc(N)c2c(N)nc(OC)cc2c1C#N	80*	4	82*	-16	-499	7	12	2	-5	-16
O=C(Cc1ccc(F)cc1)Nc1nnc(-c2ccc(F)cc2)o1	-5	-14	3	-1	-15	/	/	/	/	/
O=C(Nc1ccc(OCc2ccccc2)cc1)c1cccc([N+](=O)[O-])c1	-9	56*	-4	3	16	-7	-4	6	5	-5
O=C(NCc1ccccc1)C(=O)c1cn(CC(=O)N2CCOCC2)c2ccccc12	-13	55*	-9	1	-45	-6	-2	4	5	-4
Cc1ccn2cc(-c3ccc(Br)cc3)nc2c1	94*	97*	92*	1	-424	56*	94*	96*	94*	39
O=C(O)c1ccc(N/N=C/c2cc(Br)cs2)cc1	97*	100*	99*	-30	-29	98*	99*	102*	46	97*
CC(=O)Nc1ccccc1C(=O)C(=O)Nc1ccc(C)c(C)c1	-6	2	2	-1	12	/	/	/	/	/

Screens (PubChem BioAssay)
